# Source: PubChem BioAssay
# Runt-CBFb FRET: blocks binding of human RUNX1 Runt domain to CBFb; Q01196+Q13951; Cerulean-Runt/Venus-CBFb FRET ratio 530/480, 1 h; inhibition, % at 20 µM; 0.46% of 220,000 active; AID 1496;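 active = inhibition over about 50% at 20 µM in the single-dose screen, limit read from the data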;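 note: 0% = DMSO wells and 100% = excess unlabeled CBFb competitor control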
#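 test system = Cerulean-Runt domain fusion protein, energy donor | probe or stimulus = Venus-CBFb binding partner, 100 nM | incubation = two 1 h room-temperature incubations shielded from light | detection = fluorescence energy transfer, 422 nm excitation, 530/480 nm emission | measure = loss of energy transfer signal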
# Runt-SMMHC FRET: blocks binding of human RUNX1 Runt domain to CBFb-SMMHC; Cerulean-Runt/Venus-CBFb-SMMHC FRET ratio 530/480, 1 h; AID 1434; 0.74% of 220,000 active; inhibition, % at 20 µM;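 active = mean inhibition across duplicate retests at 20 µM reaching about 50%, limit read from the data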;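 note: 0% = DMSO wells and 100% = wells with excess untagged CBFb-SMMHC; inhibitors lower the FRET ratio by blocking Runt binding to CBFb-SMMHC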
# PfM18AAP inh-1: blocks P. falciparum M18 aspartyl aminopeptidase; recombinant PfM18AAP, H-Glu-NHMec fluorogenic cleavage; inhibition, % at 7.35 µM; 1.2% of 290,000 active;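 active = inhibition above the campaign mean inhibition over all tested compounds plus 3 SD, cut at about 28% in these data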;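 note: 0% = plate median of test compound wells and 100% = 2 mM ZnCl2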
# RBBP9 inh: inhibitors of human serine hydrolase RBBP9. O75884. recombinant RBBP9, FP-Rh probe fluorescence polarization. inhibition, % at 7.94 µM. 0.2% of 220,000 active. AID 1515;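 active = inhibition above the campaign mean of all tested compounds plus 3 SD, cut at about 14% in these data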;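 note: plate controls were DMSO wells with RBBP9 for no effect and wells lacking RBBP9 protein for full effect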
#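 system = RBBP9 protein | input = RBBP9 at 2.5 µM in dispensed solution, before mixing | measured by = fluorescence polarization (mP), excitation 525 nm, emission 598 nm | incubation = enzyme-compound preincubation 30 min, then probe labeling 45 min, 25 °C | buffer or medium = Tris-NaCl-Pluronic buffer, pH 8.0 | compound = single dose 7.94 µM | also added = FP-Rh probe, 375 nM dispensing solution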
# Hck-Nef inh: blocks Nef-activated human Hck kinase | Recombinant Hck-YEEI plus Nef, Z-Lyte FRET kinase assay | inhibition, % at 20 µM | 0.68% of 220,000 active | AID 463187;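 active = Hck-Nef kinase inhibition above about 50%, limit read from the data; inactive = inhibition below that limit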;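 note: 0% = DMSO with Hck plus Nef and 100% = Hck alone without Nef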
# Target sequence (P08631 whole entry, looked up): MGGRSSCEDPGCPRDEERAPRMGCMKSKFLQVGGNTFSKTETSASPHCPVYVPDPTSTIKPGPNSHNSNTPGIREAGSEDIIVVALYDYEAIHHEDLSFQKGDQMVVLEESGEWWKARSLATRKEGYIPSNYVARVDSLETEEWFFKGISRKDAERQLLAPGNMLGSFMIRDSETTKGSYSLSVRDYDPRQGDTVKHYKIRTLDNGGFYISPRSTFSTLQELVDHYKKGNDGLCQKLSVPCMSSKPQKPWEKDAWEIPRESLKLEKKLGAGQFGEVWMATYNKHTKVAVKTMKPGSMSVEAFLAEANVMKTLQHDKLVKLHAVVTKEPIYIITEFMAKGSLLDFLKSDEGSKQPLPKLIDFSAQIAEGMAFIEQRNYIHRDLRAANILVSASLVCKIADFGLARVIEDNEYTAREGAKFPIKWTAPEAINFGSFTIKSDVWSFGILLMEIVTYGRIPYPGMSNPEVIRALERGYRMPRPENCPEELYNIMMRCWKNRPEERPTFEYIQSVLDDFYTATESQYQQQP
# RanGTP-Imp inh: disruptors of Ran-importin-beta complex formation – biochemical, FRET, CFP-Ran, YFP-importin-beta, homogeneous, primary screen | cell-free CFP-Ran/YFP-importin-beta FRET ratio | inhibition, % (no concentration beside the values) | 1.1% of 300,000 active | AID 2216;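 active = more than half of the replicate wells show a fall in the fluorescence ratio signal beyond about 16%, limit read from the data, passing the limit was not always enough; inconclusive = exactly half of the replicate wells pass the set limit; inactive = fewer than half of replicates pass the limit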;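 note: 0% = DMSO wells and 100% = Ran loaded with GDP instead of GTP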
# RBBP9 inh conf: human RBBP9 inhibition, confirmation; shares compounds with RBBP9 inh; recombinant RBBP9, FP-Rh probe fluorescence polarization; inhibition, % at 7.94 µM; 36% of 410 active;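 active = inhibition above the hit cutoff derived for the primary screen, cut at about 15% in these data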;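 note: 0% = RBBP9 with DMSO and 100% = wells lacking RBBP9 protein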
# PfM18AAP inh-2: PfM18AAP inhibition, confirmation | shares compounds with PfM18AAP inh-1 | recombinant PfM18AAP, H-Glu-NHMec fluorogenic cleavage | inhibition, % at 7.35 µM | 28% of 2,400 active;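 active = mean inhibition over replicate wells above the hit cutoff set for the earlier primary screen, cut at about 29% in these data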;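 note: 0% = median of test compound wells and 100% = 2 mM ZnCl2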
# CTSL1 counter: Cathepsin L (human) inhibition, confirmation; shares compounds with PfM18AAP inh-1; purified cathepsin L1, Z-Leu-Arg-MCA fluorescence; inhibition, % at 5.96 µM; 2,400 tested, under 10 active; AID 2178;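 active = average inhibition across replicates above the hit cutoff set in the earlier primary screen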;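 note: 0% = median of test compound wells and 100% = Z-Phe-Ala-diazomethylketone 1 µM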
# Starred values were filed as active, the others as inactive; ? = inconclusive; . = no result shown. This is a sample that favours compounds with a hit; in the whole collection about 2.9% have one here.
SMILES,Runt-CBFb FRET,Runt-SMMHC FRET,PfM18AAP inh-1,RBBP9 inh,Hck-Nef inh,RanGTP-Imp inh,RBBP9 inh conf,PfM18AAP inh-2,CTSL1 counter
CSCC[C@H](NC(=O)[C@H](Cc1ccccc1)n1c(=O)[nH]c2ccccc2c1=O)C(=O)N[C@@H](Cc1ccccc1)C(=O)O,.,.,3,.,.,?,.,.,.
CCOc1cc(/C=N/NC(=O)C(N)=O)cc(Br)c1O,5,2,3,3,9,0,.,.,.
CNC(=O)C(=O)Nc1c(O)c2ccccc2[nH]c1=O,12,2,12,18*,15,4,3,.,.
COc1cc(O)c(NC(C)=O)c2nonc12,3,0,33*,-2,1,?,.,27,1
CC(=O)C(=Nc1ccccc1Cl)NNc1ccc(Cl)cc1,29,3,-64,37*,-12,-2,6,.,.
CCOCCOc1cccc(C(=O)NC(c2ccccc2)c2ccccc2)c1,.,.,-6,.,.,-1,.,.,.
Cc1sc2ncn(CC(=O)NCc3ccco3)c(=O)c2c1-c1ccc(F)cc1,15,13,4,-8,28,8,.,.,.
CCN(CC)S(=O)(=O)c1cccc(C(=O)N/N=C/c2ccc(O)c(O)c2O)c1,43,25,42*,18*,0,.,66*,27,0
CC(C)n1c(SCC(=O)Nc2nncs2)nnc1-c1ccco1,.,.,74*,.,.,-4,.,60*,-3
Cc1cc(C)cc(NC(=O)C2CCN(C(=O)c3cccs3)CC2)c1,.,.,0,.,.,-6,.,.,.
Cc1ccn2c(=O)nc(SCC(=O)N3CCC(Cc4ccccc4)CC3)nc2c1,.,.,.,.,.,-7,.,.,.
Cc1cc2c(c(=O)n1CCN(C)C)C(c1ccc(Cl)cc1)C(C#N)=C(N)O2 (stereo unspecified),0,-2,1,-4,2,2,.,.,.
CCOC(=O)c1c(NC(=S)Nc2ccc(Cl)cc2)sc(C)c1C,7,-36,0,-4,1,-4,.,.,.
CC(=O)C(C(C)=O)c1c(Cl)c(O)c(O)c2c(C(=O)c3ccccc3)coc12,45,41,55*,26*,2,2,34*,55*,3
CN(CC(=O)Nc1c(Cl)cccc1Cl)C(=O)c1ccc(-n2cncn2)c([N+](=O)[O-])c1,.,.,.,.,.,0,.,.,.
O=c1[nH]nc(CNc2ccc(O)cc2)c2ccccc12,16,21,35*,17*,-21,-3,6,-18,0
Cc1ccccc1-n1sc2cc(F)ccc2c1=O,36,46,70*,63*,-104,.,72*,64*,-7
CCn1c(=S)[nH]c2scc(-c3cccs3)c2c1=O,6,5,-2,-12,15,?,.,.,.
Cc1ccc(-c2nn(C(C)(C)C)c3ncnc(NS(=O)(=O)c4ccc([N+](=O)[O-])cc4)c23)cc1,-2,-5,-1,-4,46,4,.,.,.
CC(C)C[C@H](N)c1nnc(SCc2ccc(Cl)cc2)o1,2,-5,-8,16*,-3,0,10,.,.
O=c1c2ccccc2sn1-c1ccccc1,32,57*,56*,51*,96*,3,50*,52*,0
COC(=O)/C(=C/Nc1ccccc1)[N+](=O)[O-],0,0,11,-3,7,-3,.,.,.
Cc1ccc(NC(=O)C(OC(=O)c2ccccc2Cl)c2ccccc2)cc1Cl (stereo unspecified),2,0,-6,-35,-1,-4,.,.,.
O=c1c2cc(N3CCOCC3)ccc2[nH]c(=S)n1Cc1ccccn1,17,-14,44*,15*,-5,2,11,-3,-2
